According to ChEMBL document CHEMBL1121732, “Synthesis and pharmacological activity of thiohexital enantiomers” (J Med Chem, 1981):
Where “and” joins values, the source holds several entries; their conditions need not be identical. Identical values can stand only once.

What was measured:
[1] = test system: Mus musculus; test: (§1) The median anesthetic dose evaluated after intraperitoneal administration in barbiturates.; assay type: functional
Summary of the method: (§2)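 Male CF-1 mice (29.5 ± 2.5 g). Drug dissolved in 0.1 M aqueous NaOH (monosodium salt), diluted with saline, dosed at 20 mL/kg ip or iv via caudal vein; weights as free acid. Anesthesia = loss of righting reflex (no recovery from back within 1 min). AD50 with 95% confidence limits by Litchfield-Wilcoxon; ≥4 doses giving 10-90% response, 10 mice per dose.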

[2] = Potency ratio of compound was measured after intraperitoneal administration; More potent; assay type: functional
Summary of the method: (§3)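 Potency relative to the racemate, the standard, from Litchfield-Wilcoxon dose-response curves (≥4 doses, 10 male CF-1 mice each) for loss of righting reflex. Dosing ip or iv (caudal vein) at 20 mL/kg in saline after dissolving in 0.1 M NaOH.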

[3] = test system: Mus musculus; test: Evaluation for the duration of action of intraperitoneal administration of dose; assay type: functional
[4] = test system: Mus musculus; test: The median anesthetic dose evaluated after intravenous administration in barbiturates.; assay type: functional; summary of the method: as §2
[5] = test system: Mus musculus; test: Evaluation for the onset of action of intraperitoneal administration of dose; assay type: functional
[6] = Potency ratio of compound to that of racemate was measured after intravenous administration; More potent; assay type: functional; summary of the method: as §3
[7] = Potency ratio of compound to that of racemate was measured after intraperitoneal administration; assay type: functional; summary of the method: as §3
[8] = Ratio of LD50 to AD50 after intraperitoneal administration; assay type: ADME; details: ip; read-out: Therapeutic index
Summary of the method: (§4)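 Therapeutic index, LD50/AD50. Both values from Litchfield-Wilcoxon curves in male CF-1 mice, 10 per dose, ≥4 doses. […] Dosing ip or iv (caudal vein), 20 mL/kg saline vehicle after 0.1 M NaOH.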

[9] = test system: Mus musculus; test: Evaluation for duration of recovery tremors after administration of dose; assay type: functional
Summary of the method: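 Groups of 40 male CF-1 mice, each given its compound's AD50 dose ip. Recovery tremors recorded for incidence, duration in minutes and graded severity.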

[10] = The median lethal dose evaluated after intraperitoneal administration in barbiturates.; assay type: ADME; details: ip
Summary of the method: (§5)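 Male CF-1 mice (29.5 ± 2.5 g). Drug dissolved in 0.1 M aqueous NaOH, diluted with saline, 20 mL/kg ip or iv (caudal vein); doses as free acid. Lethality scored over 24 h. LD50 with 95% confidence limits by Litchfield-Wilcoxon from ≥4 doses giving 10-90% response, 10 mice per dose.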

[11] = as §1; assay type: functional; details: ip; summary of the method: as §2
[12] = Potency ratio of compound was measured after intravenous administration; assay type: functional; summary of the method: as §3
[13] = Potency ratio of slower rate (LD50) to that of faster rate (LD50); assay type: functional
Summary of the method: (§6)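 Racemate given iv via caudal vein at 20 mL/kg, either fast (about 0.5 s) or slower (about 3.0 s) injection. […] Slow-rate value compared with fast-rate value.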

[14] = (§7) Evaluation after intravenous injection at faster rate (0.5 s); assay type: ADME, organism-based; details: mouse, in vivo
[15] = test system: Mus musculus; test: as §7; assay type: functional; summary of the method: as §2
[16] = Ratio of LD50 to AD50 after intravenous administration; assay type: ADME; summary of the method: as §4
[17] = Potency ratio of slower rate (AD50) to that of faster rate (AD50); assay type: functional; summary of the method: as §6
[18] = The median lethal dose evaluated after intravenous administration in barbiturates.; assay type: ADME; summary of the method: as §5

Row | Structure (SMILES) | AD50 [1] [mg/kg] | Potency ratio [2] | Duration [3] [min] | AD50 [4] [mg/kg] | Onset of action [5] [min] | Potency ratio [6] | Potency ratio [7] | selectivity ratio [8] | Duration [9] [min] | LD50 [10] [mg/kg] | LD50 [11] [mg/kg] | Potency ratio [12] | Potency ratio [13] | LD50 [14] [mg/kg] | AD50 [15] [mg/kg] | Therapeutic index [16] | selectivity ratio ([16]; read-out: Therapeutic index) | Potency ratio [17] | LD50 [18] [mg/kg]
1 | C=CCC1([C@@H](C)C#CCC)C(=O)NC(=S)NC1=O | 18.8 | 1.37 | 12.15 | 12.3 | 3.49 | 1.61 | 1.06 | 3.2 | 5.4 | 59.8 |  |  |  |  |  |  |  |  | 
2 | C=CCC1([C@H](C)C#CCC)C(=O)NC(=S)NC1=O | 27.3 |  |  | 24.1 |  |  | 1.06 and 1.04 | 2.4 | 6.2 |  | 66.1 | 1.22 |  |  |  |  |  |  | 
3 | C=CCC1(C(C)C#CCC)C(=O)NC(=S)NC1=O (racemic) [RAC THIOHEXITAL] | 25.8 |  | 12.36 | 19.8 | 3.69 |  |  | 2.5 | 5.8 |  |  |  | 1.7 | 31.5 | 9.2 | 3.4 | 2.7 | 2.15 | 53.5
